Reference: ChEMBL document CHEMBL4390662, “Design, synthesis and biological evaluation of novel α-acyloxy carboxamides via Passerini reaction as caspase 3/7 activators” (Eur J Med Chem, 2019)
Activity calls are given as the source filed them. The calls are words filed in the database; no cut-off is given here.

Columns and labels:
[1] = tested on: HepG2; test: Cytotoxicity against human HepG2 cells assessed as cell growth inhibition incubated for 72 hrs by MTT assay; assay type: functional, cell-based; settings: HepG2, 72 h
Outline: (§1)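 Cells grown in RPMI-1640 with 10% FBS and seeded at 5×10^3 per well. After 24 h, serial concentrations given for 72 h at 37°C, 5% CO2. Then 5 mg/mL MTT stock added for 3 h, formazan dissolved in DMSO, A570 read. IC50 calculated from the curves.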

[2] = tested on: Enterococcus faecalis; test: Antimicrobial activity against Enterococcus faecalis ATCC 29212 incubated for 24 hrs by agar well diffusion assay; assay type: functional
Outline: (§2)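 Nutrient agar spread with 100 µL inoculum: bacteria at 1×10^8 CFU/mL, fungi at 1×10^6 CFU/mL. 10 mm wells loaded with 100 µL of compound in DMSO (final 1 mg/mL). Bacteria incubated 24 h at 37 °C, fungi 48 h at 28 °C. Inhibition zones measured in mm. Ciprofloxacin and fluconazole standards at 1 mg/mL, DMSO negative control.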

[3] = tested on: Escherichia coli; test: Antimicrobial activity against Escherichia coli ATCC 25922 incubated for 24 hrs by agar well diffusion assay; assay type: functional; outline: as §2
[4] = Selectivity index, ratio of IC50 for human WI38 cells to IC50 for human MCF7 cells; assay type: toxicity; settings: WI38 cells versus MCF7 cells, read-out: Ratio IC50
Outline: (§3)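 SI calculated as IC50 on normal Wi-38 fibroblasts divided by IC50 on the cancer cell line. Both came from 72 h MTT assays.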

[5] = Selectivity index, ratio of IC50 for human WI38 cells to IC50 for mouse NFS60 cells; outline: as §3
[6] = tested on: MCF7; test: Potency index, ratio of doxorubicin IC50 to test compound IC50 against human MCF7 cells; assay type: functional
[7] = tested on: MCF7; test: Cytotoxicity against human MCF7 cells assessed as cell growth inhibition incubated for 72 hrs by MTT assay; assay type: functional, cell-based; settings: MCF7, 72 h; outline: as §1
[8] = tested on: Pseudomonas aeruginosa; test: Antimicrobial activity against Pseudomonas aeruginosa ATCC 27853 incubated for 24 hrs by agar well diffusion assay; assay type: functional; outline: as §2
[9] = tested on: Staphylococcus aureus; test: Antimicrobial activity against Staphylococcus aureus ATCC 25923 incubated for 24 hrs by agar well diffusion assay; assay type: functional; outline: as §2
[10] = tested on: Candida albicans; test: Antimicrobial activity against Candida albicans ATCC 90028 incubated for 48 hrs by agar well diffusion assay; assay type: functional; outline: as §2
[11] = tested on: NFS-60; test: Cytotoxicity against mouse NFS60 cells assessed as cell growth inhibition incubated for 72 hrs by MTT assay; assay type: functional, cell-based; settings: NFS-60, 72 h; outline: as §1
[12] = tested on: WI-38; test: Cytotoxicity against human WI38 cells assessed as cell growth inhibition incubated for 72 hrs by MTT assay; assay type: cell-based; settings: for IC50: Homo sapiens, WI-38, 72 h; for EC100: human, wi-38, 72 h
Outline: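 Wi-38 fibroblasts grown in DMEM with 10% FBS and seeded at 5×10^3 per well. Attachment 24 h, then serial concentrations for 72 h at 37°C, 5% CO2. MTT stock (5 mg/mL) added for 3 h at 37°C, DMSO solubilization, absorbance at 570 nm. IC50 estimated.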

[13] = Selectivity index, ratio of IC50 for human WI38 cells to IC50 for human HepG2 cells; assay type: toxicity; settings: WI38 cells versus HepG2 cells, read-out: Ratio IC50; outline: as §3
[14] = tested on: MCF7; test: Induction of apoptosis in human MCF7 cells assessed as late apoptotic cells at IC50 incubated for 72 hrs by annexin V/propidium iodide staining based flow cytometry (reference value: 0.01 +/- 0.001%); assay type: functional
[15] = tested on: NFS-60; test: Induction of apoptosis in mouse NFS60 cells assessed as total apoptotic cells at IC50 incubated for 72 hrs by annexin V/propidium iodide staining based flow cytometry (reference value: 0.495 +/- 0.01%); assay type: functional
[16] = tested on: HepG2; test: Induction of apoptosis in human HepG2 cells assessed as early apoptotic cells level at IC50 incubated for 72 hrs by annexin V/propidium iodide staining based flow cytometry (reference value: 0.05%); assay type: functional
[17] = tested on: HepG2; test: Induction of apoptosis in human HepG2 cells assessed as late apoptotic cells level at IC50 incubated for 72 hrs by annexin V/propidium iodide staining based flow cytometry (reference value: 0.1%); assay type: functional
[18] = tested on: NFS-60; test: Induction of apoptosis in mouse NFS60 cells assessed as caspase 3/7 activity using DEVD aminoluciferin as substrate at IC50 after 24 hrs […] relative to control; assay type: functional
Outline: (§4)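 Caspase 3/7 activation measured with Caspase-Glo 3/7 kit using a luminogenic caspase-cleavable substrate. […] Reported as percent activation, mean ± SEM.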

[19] = tested on: NFS-60; test: Induction of apoptosis in mouse NFS60 cells assessed as early apoptotic cells level at IC50 incubated for 72 hrs by annexin V/propidium iodide staining based flow cytometry (reference value: 0.46%); assay type: functional
[20] = tested on: HepG2; test: Induction of apoptosis in human HepG2 cells assessed as late apoptotic cells at IC50 incubated for 72 hrs by annexin V/propidium iodide staining based flow cytometry (reference value: 0.1 +/- 0.001%); assay type: functional
[21] = tested on: MCF7; test: Induction of apoptosis in human MCF7 cells assessed as late apoptotic cells level at IC50 incubated for 72 hrs by annexin V/propidium iodide staining based flow cytometry (reference value: 0.01%); assay type: functional
[22] = tested on: NFS-60; test: Induction of apoptosis in mouse NFS60 cells assessed as late apoptotic cells level at IC50 incubated for 72 hrs by annexin V/propidium iodide staining based flow cytometry (reference value: 0.01%); assay type: functional
[23] = tested on: MCF7; test: Induction of apoptosis in human MCF7 cells assessed as caspase 3/7 activity using DEVD aminoluciferin as substrate at IC50 after 24 hrs […] relative to control; assay type: functional; outline: as §4
[24] = tested on: HepG2; test: Induction of apoptosis in human HepG2 cells assessed as viable cells level at IC50 incubated for 72 hrs by annexin V/propidium iodide staining based flow cytometry (reference value: 98.97%); assay type: functional
[25] = tested on: HepG2; test: Induction of apoptosis in human HepG2 cells assessed as total apoptotic cells at IC50 incubated for 72 hrs by annexin V/propidium iodide staining based flow cytometry (reference value: 0.169 +/- 0.02%); assay type: functional
[26] = tested on: MCF7; test: Induction of apoptosis in human MCF7 cells assessed as early apoptotic cells level at IC50 incubated for 72 hrs by annexin V/propidium iodide staining based flow cytometry (reference value: 0.01%); assay type: functional
[27] = tested on: HepG2; test: Induction of apoptosis in human HepG2 cells assessed as necrotic cells level at IC50 incubated for 72 hrs by annexin V/propidium iodide staining based flow cytometry (reference value: 0.87%); assay type: functional
[28] = tested on: MCF7; test: Induction of apoptosis in human MCF7 cells assessed as total apoptotic cells at IC50 incubated for 72 hrs by annexin V/propidium iodide staining based flow cytometry (reference value: 0.48 +/- 0.01%); assay type: functional
[29] = tested on: NFS-60; test: Induction of apoptosis in mouse NFS60 cells assessed as viable cells level at IC50 incubated for 72 hrs by annexin V/propidium iodide staining based flow cytometry (reference value: 99.52%); assay type: functional
[30] = tested on: MCF7; test: Induction of apoptosis in human MCF7 cells assessed as viable cells level at IC50 incubated for 72 hrs by annexin V/propidium iodide staining based flow cytometry (reference value: 99.5%); assay type: functional
[31] = tested on: NFS-60; test: Induction of apoptosis in mouse NFS60 cells assessed as necrotic cells level at IC50 incubated for 72 hrs by annexin V/propidium iodide staining based flow cytometry (reference value: 0.01%); assay type: functional
[32] = tested on: HepG2; test: Induction of apoptosis in human HepG2 cells assessed as early apoptotic cells at IC50 incubated for 72 hrs by annexin V/propidium iodide staining based flow cytometry (reference value: 0.78 +/- 0.09%); assay type: functional
[33] = tested on: NFS-60; test: Induction of apoptosis in mouse NFS60 cells assessed as late apoptotic cells at IC50 incubated for 72 hrs by annexin V/propidium iodide staining based flow cytometry (reference value: 0.015 +/- 0.01%)
[34] = tested on: NFS-60; test: Induction of apoptosis in mouse NFS60 cells assessed as early apoptotic cells at IC50 incubated for 72 hrs by annexin V/propidium iodide staining based flow cytometry (reference value: 0.02 +/- 0.01%); assay type: functional
[35] = tested on: MCF7; test: Induction of apoptosis in human MCF7 cells assessed as necrotic cells level at IC50 incubated for 72 hrs by annexin V/propidium iodide staining based flow cytometry (reference value: 0.48%); assay type: functional
[36] = tested on: HepG2; test: Induction of apoptosis in human HepG2 cells assessed as caspase 3/7 activity using DEVD aminoluciferin as substrate at IC50 after 24 hrs by fluorescence assay relative to control; assay type: functional; outline: as §4
[37] = tested on: MCF7; test: Induction of apoptosis in human MCF7 cells assessed as early apoptotic cells at IC50 incubated for 72 hrs by annexin V/propidium iodide staining based flow cytometry (reference value: 0.47 +/- 0.01%); assay type: functional

With `Cc1ccc(C(=O)OC2(C(=O)Nc3ccc([N+](=O)[O-])cc3)CCCCC2)cc1` the IC50 [1] was 61.2 nM, the “diameter of the inhibition zone (DIZ)” value [2] was “inactive” and the “diameter of the inhibition zone (DIZ)” value [3] was “inactive”. For the same molecule, the selectivity ratio [4] was 3.27, the “Ratio IC50” value [5] was 0.704 and the “Ratio IC50” value [6] was 2 - 4. The IC50 [7] was 9.8 nM, the “diameter of the inhibition zone (DIZ)” value [8] was “inactive” and the “diameter of the inhibition zone (DIZ)” value [9] was “inactive”. The “diameter of the inhibition zone (DIZ)” value [10] was “inactive”, the IC50 [11] was 45.4 nM and the IC50 [12] was 32 nM. It also gave an EC100 [12] of 0.0064 µM and a selectivity ratio [13] of 0.522.

With `COc1cccc2c1C(=O)c1c(O)c3c(c(O)c1C2=O)C[C@@](O)(C(=O)CO)C[C@@H]3O[C@H]1C[C@H](N)[C@H](O)[C@H](C)O1` [DOXORUBICIN] the Activity [14] was 20.445%, the Activity [15] was 34.595% and the Activity [16] was 10.54%. The IC50 [1] was 10 nM, the Activity [17] was 23.91% and the Activity [18] was 45.39%. For the same molecule, the Activity [19] was 7.27%, the Activity [20] was 25.49% and the Activity [21] was 18.78%. It also gave an Activity [22] of 21.62%, an Activity [23] of 42.94% and an Activity [24] of 53.61%. It also gave an Activity [25] of 36.08%, an Activity [26] of 5.92% and an Activity [27] of 11.94%. For the same molecule, the Activity [28] was 33.974%, the Activity [29] was 58.34% and the Activity [30] was 60.42%. The Activity [31] was 12.76%, the Activity [32] was 10.59% and the Activity [33] was 23.215%. The Activity [34] was 11.379%, the Activity [35] was 14.88% and the Activity [36] was 48.09%. For the same molecule, the IC50 [11] was 13 nM, the IC50 [12] was 26.6 nM and the EC100 [12] was 0.0121 µM. For the same molecule, the Activity [37] was 13.53%.
